According to ChEMBL document CHEMBL1142894, “Preparation of 5-aryl-3-alkylthio-l,2,4-triazoles and corresponding sulfones with antiinflammatory-analgesic activity” (Bioorg Med Chem, 2007):
Calls of active or inactive are those of the source. The rule behind the calls is not given here.

Experiments:
[1] = test system: Mus musculus; assay: Acute toxicity in Swiss albino mouse assessed as lethal effect at 100 mg/kg/day, po after 72 hrs; format: organism-based; set-up: route oral; conditions: in vivo
Outline: (§1)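 Oral single dose suspended in 0.5% carboxymethylcellulose, given after a 24 h fast; food and water returned 1 h after dosing. Vehicle-only controls. Mice observed at 1 h, then once daily for 72 h, for toxic signs and mortality.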

[2] = test system: Mus musculus; assay: Antiinflammatory activity against carrageenan-induced paw edema in Swiss albino mouse assessed as swelling thickness at 100 mg/kg, po after 90 mins; format: functional
Outline: (§2)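 Oral dosing in 0.5% CMC; vehicle to controls. Then carrageenan (0.5 mg/25 ll, freshly suspended in 154 mM saline) injected into the right hind paw subplantar tissue; saline into the left paw. Right-left footpad thickness difference measured by dial gauge calliper every 90 min over 6 h. Inhibition % is relative to vehicle control. n = 6; mean ± SEM.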

[3] = test system: Mus musculus; assay: Gastric-ulcerogenic effect in Swiss albino mouse assessed as lesions at 100 mg/kg, po; format: functional, organism-based; set-up: dose 100 mg/kg
Outline: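 Mice killed under deep ether anesthesia 3 h after the writhing test; the oral dose in 0.5% CMC was the one used in that test. Stomachs removed, opened along the great curvature and examined under a dissecting microscope for lesions or bleeding. Reported as ratio of ulceration; n = 6.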

[4] = test system: Mus musculus; assay: Antiinflammatory activity against carrageenan-induced paw edema in Swiss albino mouse assessed as swelling thickness at 100 mg/kg, po after 180 mins; format: functional; outline: as §2
[5] = test system: Mus musculus; assay: Antiinflammatory activity against carrageenan-induced paw edema in Swiss albino mouse assessed as swelling thickness at 100 mg/kg, po after 360 mins; format: functional; outline: as §2
[6] = test system: Mus musculus; assay: Antiinflammatory activity against carrageenan-induced paw edema in Swiss albino mouse assessed as swelling thickness at 100 mg/kg, po after 270 mins; format: functional; outline: as §2
[7] = test system: Mus musculus; assay: Acute toxicity in Swiss albino mouse assessed as lethal effect at 25 mg/kg/day, po after 72 hrs; format: organism-based; set-up: route oral; conditions: in vivo; outline: as §1
[8] = test system: Mus musculus; assay: Acute toxicity in Swiss albino mouse assessed as lethal effect at 50 mg/kg/day, po after 72 hrs; format: organism-based; set-up: route oral; conditions: in vivo; outline: as §1
[9] = test system: Mus musculus; assay: Analgesic activity against p-benzoquinone-induced abdominal constriction in Swiss albino mouse assessed as number of writhings at 100 mg/kg, po; format: functional, Abdomen
Outline: (§3)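 Test samples given orally in 0.5% CMC; vehicle to controls. 60 min later, 2.5% (v/v) p-benzoquinone in distilled water, 0.1 ml/10 g, given i.p. Mice housed singly; writhes counted for 15 min starting 5 min after injection. Activity is % change from vehicle controls. n = 6; mean ± SEM.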

[10] = test system: Mus musculus; assay: Acute toxicity in Swiss albino mouse assessed as lethal effect at 200 mg/kg/day, po after 72 hrs; format: organism-based; set-up: route oral; conditions: in vivo; outline: as §1
[11] = test system: Mus musculus; assay: Inhibition of p-benzoquinone-induced writhing in Swiss albino mouse at 200 mg/kg, po relative to control; format: functional
Outline: (§4)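 Mice, n = 6 per group, dosed orally with a suspension in 0.5% sodium CMC. 60 min later, 0.1 ml/10 g of 2.5% […] p-benzoquinone in distilled water given ip. Abdominal writhes counted per animal for 15 min, starting 5 min after injection. Expressed as % change in mean writhing count versus vehicle controls.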

[12] = test system: Mus musculus; assay: Analgesic activity against p-benzoquinone-induced abdominal constriction in Swiss albino mouse assessed as number of writhings at 200 mg/kg, po; format: functional, Abdomen; outline: as §3
[13] = test system: Mus musculus; assay: Inhibition of p-benzoquinone-induced writhing in Swiss albino mouse at 100 mg/kg, po relative to control; format: functional; outline: as §4
[14] = test system: Mus musculus; assay: Inhibition of carrageenan-induced paw edema in Swiss albino mouse at 100 mg/kg, po after 270 mins relative to control; format: functional; conditions: 4.5 h; outline: as §2
[15] = test system: Mus musculus; assay: Inhibition of carrageenan-induced paw edema in Swiss albino mouse at 100 mg/kg, po after 90 mins relative to control; format: functional; conditions: 1.5 h; outline: as §2
[16] = test system: Mus musculus; assay: Inhibition of carrageenan-induced paw edema in Swiss albino mouse at 100 mg/kg, po after 180 mins relative to control; format: functional; conditions: 3 h; outline: as §2
[17] = test system: Mus musculus; assay: Inhibition of carrageenan-induced paw edema in Swiss albino mouse at 100 mg/kg, po after 360 mins relative to control; format: functional; conditions: 6 h; outline: as §2

Compound	Activity [1]	Activity [2]	Activity [3]	Activity [4]	Activity [5]	Activity [6]	Activity [7]	Activity [8]	Activity [9]	Activity [10]	inhibition in vivo at 200 mg/kg [11] [%]	Activity [12]	inhibition in vivo at 100 mg/kg [13] [%]	inhibition in vivo at 100 mg/kg [14] [%]	inhibition in vivo at 100 mg/kg [15] [%]	inhibition in vivo at 100 mg/kg [16] [%]	inhibition in vivo at 100 mg/kg [17] [%]
CS(=O)(=O)c1nc(-c2cccc(Br)c2)n[nH]1	Non-toxic	48.2 10^-2mm	Active	55.9 10^-2mm	80.5 10^-2mm	65.8 10^-2mm	Non-toxic	Non-toxic	48.2	Non-toxic							
CCSc1nc(-c2cccc(Br)c2)n[nH]1	Non-toxic	48.5 10^-2mm	Active	52.3 10^-2mm	58.3 10^-2mm	55.3 10^-2mm	Non-toxic	Non-toxic	51.5	Non-toxic							
CC(=O)Oc1ccccc1C(=O)O [ASPIRIN]									21.2		53.6	23.8	55.2				
CSc1n[nH]c(-c2ccc(Cl)cc2)n1	Non-toxic						Non-toxic	Non-toxic		Non-toxic							
CCSc1nc(-c2ccc(Br)cc2)n[nH]1	Non-toxic	59.6 10^-2mm		69.2 10^-2mm	88.3 10^-2mm	78.2 10^-2mm	Non-toxic	Non-toxic	49.2	Non-toxic							
CSc1nc(-c2cccc(Br)c2)n[nH]1	Non-toxic	47.5 10^-2mm	Active	57.3 10^-2mm	79.5 10^-2mm	67.7 10^-2mm	Non-toxic	Non-toxic	46.8	Non-toxic			1.1				
CCS(=O)(=O)c1nc(-c2cccc(Br)c2)n[nH]1	Non-toxic	68.8 10^-2mm		74.9 10^-2mm	91.7 10^-2mm	85.6 10^-2mm	Non-toxic	Non-toxic	45.2	Non-toxic			4.4				
CS(=O)(=O)c1nc(-c2ccc(Br)cc2)n[nH]1	Non-toxic	51.2 10^-2mm		55.2 10^-2mm	64 10^-2mm	59.5 10^-2mm	Non-toxic	Non-toxic	49.4	Non-toxic							
CSc1nc(-c2ccccc2)n[nH]1	Non-toxic	38.1 10^-2mm		44.5 10^-2mm	54.4 10^-2mm	47.6 10^-2mm	Non-toxic	Non-toxic	40.2	Non-toxic			15	19	14.9	13.6	20.9
CSc1nc(-c2ccccc2Cl)n[nH]1	Non-toxic	42.7 10^-2mm	Active	48.8 10^-2mm	57 10^-2mm	52.8 10^-2mm	Non-toxic	Non-toxic	41.8	Non-toxic			11.6	10.2	4.7	5.2	17.2
CSc1nc(-c2ccc(Br)cc2)n[nH]1	Non-toxic	46.9 10^-2mm		54.1 10^-2mm	70.9 10^-2mm	63.3 10^-2mm	Non-toxic	Non-toxic	58.9	Non-toxic							
CS(=O)(=O)c1nc(-c2ccccc2)n[nH]1	Non-toxic	44.2 10^-2mm	Active	45.2 10^-2mm	56.7 10^-2mm	47.5 10^-2mm	Non-toxic	Non-toxic	37.4	Non-toxic			20.9	19.2	1.3	12.2	
CCSc1nc(-c2ccccc2)n[nH]1	Non-toxic	46 10^-2mm	Active	48.3 10^-2mm	54.7 10^-2mm	51.2 10^-2mm	Non-toxic	Non-toxic	46.1	Non-toxic			2.5				
